Test [1] has as its target T1, Deoxyuridine 5'-triphosphate nucleotidohydrolase, mitochondrial (Homo sapiens, UniProt P33316).
T1 sequence (P33316 whole entry): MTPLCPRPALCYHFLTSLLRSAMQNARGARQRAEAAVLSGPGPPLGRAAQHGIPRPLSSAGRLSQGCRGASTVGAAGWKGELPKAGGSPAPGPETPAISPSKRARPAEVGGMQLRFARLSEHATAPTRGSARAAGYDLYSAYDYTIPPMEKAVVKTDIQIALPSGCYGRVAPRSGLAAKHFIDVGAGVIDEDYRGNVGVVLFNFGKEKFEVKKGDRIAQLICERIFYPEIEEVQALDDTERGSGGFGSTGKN
Description: Inhibitory constant against human deoxyuridine 5'-triphosphate nucleotidohydrolase expressed in Escherichia coli BL21 (DE3) cells. In outline:
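Human dUTPase expressed in E. coli BL21(DE3) and purified like the Plasmodium enzyme (phosphocellulose, then gel filtration). dUTP hydrolysis followed continuously by stopped-flow as pH-indicator absorbance (cresol red/bicine, 50:2000 µM, 573 nm). Apparent KM from integrated Michaelis-Menten fits at each inhibitor concentration; Ki from linear KMapp versus [I].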

The test system of a further test is L6. Description: In vitro cytotoxicity aganist rat skeletal myoblasts (L-6 cells) after 72 hours. Type of test: functional, cell-based. To be noted: L6, 72 h. In outline: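 L-6 rat skeletal myoblasts seeded at 4 × 10^4 cells/mL in RPMI 1640 with 10% FBS and 2 mM L-glutamine. After 24 h, medium replaced with a serial drug dilution, then 72 h at 37 °C, 5% CO2. Alamar Blue added for a further 2-4 h. Fluorescence read at ex 536/em 588 nm. Run twice independently, in duplicate.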

The test system of test [2] is Trypanosoma brucei rhodesiense. Description: Inhibitory constant against Trypanosoma brucei rhodesiense upon incubation with the compound at 37 degrees C under a 5% CO2 atmosphere for 72 hours. Type of test: functional, organism-based.
The next test concerns Trypanosoma cruzi. Description: In vitro growth inhibitory activity against Trypanosoma cruzi in rat L-6 cells upon incubation at 37 degrees C in 5% CO2 atmosphere for 4 days. To be noted: L6, 96 h. Type of test: functional, organism-based. Summed up: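 L-6 cells seeded at 2000 cells/well in RPMI 1640 with 10% FBS and 2 mM L-glutamine. After 24 h, 5000 T. cruzi Tulahuen C2C4 LacZ trypomastigotes added with serial drug dilutions, then 4 days at 37 °C, 5% CO2. CPRG/Nonidet substrate added and colour read at 540 nm after 2-4 h. IC50 from sigmoidal curve. Twice independently, in duplicate.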

The target in test [3] is T2, dUTP pyrophosphatase (Plasmodium falciparum 3D7) (UniProt Q8II92).
T2 sequence (whole entry): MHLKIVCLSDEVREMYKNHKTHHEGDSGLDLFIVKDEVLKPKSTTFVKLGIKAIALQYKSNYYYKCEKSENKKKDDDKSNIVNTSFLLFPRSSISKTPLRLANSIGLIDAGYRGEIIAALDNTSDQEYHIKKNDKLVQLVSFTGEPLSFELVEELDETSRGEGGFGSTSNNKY
In words: Selectivity index for Plasmodium falciparum deoxyuridine 5'-triphosphate nucleotidohydrolase defined as (Ki Human)/(Ki Plasmodium falciparum); na= not relevant. Summed up: (§1)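 Ratio of human dUTPase Ki to P. falciparum dUTPase Ki. Both Ki values came from stopped-flow pH-indicator assays following dUTP hydrolysis, with Ki derived from the dependence of apparent KM on inhibitor concentration.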

In test [4] the target is T3, dUTP pyrophosphatase (Leishmania major, UniProt O15826).
T3 sequence (O15826 whole entry): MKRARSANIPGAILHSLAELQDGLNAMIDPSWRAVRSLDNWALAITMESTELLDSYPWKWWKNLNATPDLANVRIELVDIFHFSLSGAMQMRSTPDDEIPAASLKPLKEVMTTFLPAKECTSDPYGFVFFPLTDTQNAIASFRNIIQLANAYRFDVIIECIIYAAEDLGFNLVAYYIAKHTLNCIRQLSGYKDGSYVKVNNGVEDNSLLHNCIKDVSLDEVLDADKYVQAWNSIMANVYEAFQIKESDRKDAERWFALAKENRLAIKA
Description: Inhibitory constant against Leishmania major deoxyuridine 5'-triphosphate nucleotidohydrolase.

In the next test the test system is Plasmodium falciparum. Description: In vitro inhibitory activity against Plasmodium falciparum as [3H]hypoxanthine (50 uL) incorporation at 37C. Type of test: functional, organism-based.
Test [5] has as its target T4, dUTP pyrophosphatase (Plasmodium falciparum 3D7, UniProt Q8II92).
T4 sequence (Q8II92 whole entry): T2 sequence (whole entry)
Description: Inhibitory constant against Plasmodium falciparum deoxyuridine 5'-triphosphate nucleotidohydrolase expressed in Escherichia coli BL21 (DE3) cells. In outline:
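Recombinant PfdUTPase expressed in E. coli BL21(DE3) and purified by phosphocellulose and gel filtration to ~96% purity. Continuous stopped-flow assay following proton release with cresol red/bicine (50:2000 µM, 573 nm). Mix: 30 nM enzyme, 50 µM dUTP, 5 mM MgCl2, 2.5 mM DTT, 1.25 mg/mL BSA, 100 mM KCl. KMapp from integrated Michaelis-Menten fits, plotted against [I] to give Ki.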

The subject of another test is Leishmania donovani. Description: In vitro growth inhibitory activity against Leishmania donovani amastigotes at 37 degrees C under a 5% CO2 atmosphere for 96 hours. Type of test: functional, organism-based. Summed up:
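Mouse peritoneal macrophages in RPMI 1640 with 10% heat-inactivated FBS, infected after 24 h with L. donovani amastigotes at 3:1 (amastigote:macrophage). Free amastigotes washed out at 4 h. Next day, drug-containing medium added for 96 h at 37 °C, 5% CO2. Slides methanol-fixed and Giemsa-stained. Percentage of infected macrophages scored microscopically versus control; IC50 by linear regression. Twice independently, in duplicate.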

In test [6] the target is T2, dUTP pyrophosphatase (Plasmodium falciparum 3D7). In words: Selectivity index for Plasmodium falciparum deoxyuridine 5'-triphosphate nucleotidohydrolase defined as (Ki Human)/(Ki Plasmodium falciparum). In outline:
as §1

Molecules are shown by their SMILES.

With `O=c1ccn(C2CC(F)C(CO[Si](c3ccccc3)(c3ccccc3)c3ccccc3)O2)c(=O)[nH]1` (centres undefined), the Ki in test [1] was more than 1000 µM; on dUTP pyrophosphatase [4], more than 1000 µM; at dUTP pyrophosphatase [5], 975 µM. Further, the IC50 is 86 µM in the test on L6, 4.5 µM in test [2], 84 µM in the test with Trypanosoma cruzi and 1 µM with Plasmodium falciparum. In addition, in test [3], the SI result is “Not Relevant”.
Take `CCOP(=O)(CC(=O)OC[C@H]1O[C@@H](n2ccc(=O)[nH]c2=O)C[C@@H]1O[Si](C)(C)C(C)(C)C)OCC`: the IC50 was 40 µM in test [2], more than 58 µM in the test on Leishmania donovani, 75 µM in the test with Trypanosoma cruzi and 18 µM with Plasmodium falciparum. Further, the SI entry in [3] is “Not Relevant”. Further, the results for the inhibition constant Ki on dUTP pyrophosphatase [4] and on dUTP pyrophosphatase [5] were more than 1000 µM and 217 µM, respectively.
`CC(=O)NCC1OC(n2ccc(=O)[nH]c2=O)CC1O` (centres undefined): the Ki (in [1]; at dUTP pyrophosphatase [4]; at dUTP pyrophosphatase [5]) was more than 1000 µM in each case. The concentration for half-maximal inhibition (IC50) with L6 was more than 335 µM; in test [2] it was 194 µM; with Leishmania donovani, more than 112 µM; with Trypanosoma cruzi, more than 335 µM; in the test on Plasmodium falciparum, more than 19 µM. Further, the SI entry in [3] is “Not Relevant”.
As to `NCC1OC(n2ccc(=O)[nH]c2=O)CC1O` (centres undefined), the Ki (in test [1]; on dUTP pyrophosphatase [4]; at dUTP pyrophosphatase [5]) was more than 1000 µM each time. Also, the SI result in test [3] is “Not Relevant”.
For the compound `NS(=O)(=O)OC[C@H]1O[C@@H](n2ccc(=O)[nH]c2=O)C[C@@H]1O`, the Ki in test [1] was more than 1000 µM; at dUTP pyrophosphatase [4], 707 µM; on dUTP pyrophosphatase [5], more than 1000 µM. The IC50 is 145 µM in [2], more than 98 µM in the test with Leishmania donovani, more than 293 µM in the test with Trypanosoma cruzi and more than 163 µM in the test with Plasmodium falciparum. For the same compound, in test [3], the SI entry is “Not Relevant”.
Regarding `CC(C)(C)[Si](C)(C)OC1CC(n2ccc(=O)[nH]c2=O)OC1CNP(=O)(Oc1ccccc1)Oc1ccccc1` (centres undefined), the results for the Ki (in test [1]; at dUTP pyrophosphatase [4]; on dUTP pyrophosphatase [5]) were 232 µM, more than 1000 µM and 67 µM, respectively. For the same compound, the IC50 in the test with L6 was 18 µM; in test [2], 28 µM; in the test on Leishmania donovani it was less than 6 µM; with Trypanosoma cruzi, 6 µM; with Plasmodium falciparum it was 4 µM. The compound also showed an SI in [6] of 3.5.
Take `Cc1ccc(S(=O)(=O)OC[C@H]2O[C@@H](n3ccc(=O)[nH]c3=O)C[C@@H]2O)cc1`: the Ki in test [1] was more than 1000 µM; on dUTP pyrophosphatase [4] it was more than 1000 µM; on dUTP pyrophosphatase [5], 142 µM. Further, the IC50 with L6 was more than 236 µM; in [2] it was 44 µM; in the test on Leishmania donovani, more than 79 µM; with Trypanosoma cruzi, more than 236 µM; with Plasmodium falciparum, more than 13 µM. Besides, in test [6], the SI was more than 7.
For `O=C(OC[C@H]1O[C@@H](n2ccc(=O)[nH]c2=O)C[C@@H]1O)c1ccccc1`, the Ki in [1] was more than 1000 µM; at dUTP pyrophosphatase [4], more than 1000 µM; at dUTP pyrophosphatase [5], 268 µM. The IC50 with L6 is more than 271 µM; in test [2] it was 117 µM; in the test on Leishmania donovani, more than 90 µM; with Trypanosoma cruzi, more than 271 µM; in the test on Plasmodium falciparum, more than 15 µM. This compound also registered an SI in test [6] of more than 3.
Regarding `CS(=O)(=O)NCC1OC(n2ccc(=O)[nH]c2=O)CC1O` (centres undefined), the Ki in test [1] is more than 1000 µM; at dUTP pyrophosphatase [4] it was more than 1000 µM; on dUTP pyrophosphatase [5], 178 µM. Moreover, the IC50 was more than 295 µM in the test on L6; 147 µM in test [2]; more than 98 µM in the test with Leishmania donovani; more than 295 µM in the test on Trypanosoma cruzi; more than 16 µM with Plasmodium falciparum. In [6], the SI was more than 5.
For `CCOP(=O)(OCC)OC[C@H]1O[C@@H](n2ccc(=O)[nH]c2=O)C[C@@H]1O`, the Ki is more than 1000 µM in test [1], more than 1000 µM at dUTP pyrophosphatase [4] and 316 µM at dUTP pyrophosphatase [5]. For the same compound, the IC50 in the test with L6 was 198 µM; in test [2] it was 37 µM; in the test with Leishmania donovani, more than 82 µM; in the test with Trypanosoma cruzi, more than 247 µM; in the test on Plasmodium falciparum, more than 14 µM. Also, in test [6], the SI was more than 3.
On to `O=C(NCC1OC(n2ccc(=O)[nH]c2=O)CC1O)c1ccccc1` (centres undefined), for which the Ki in test [1] was 469 µM; at dUTP pyrophosphatase [4], more than 1000 µM; on dUTP pyrophosphatase [5], 178 µM. Moreover, the IC50 in the test with L6 was more than 272 µM; in test [2] it was 120 µM; with Leishmania donovani, more than 91 µM; in the test on Trypanosoma cruzi it was more than 272 µM; in the test with Plasmodium falciparum, more than 15 µM. Also, the SI in test [6] turned out to be 2.6.
In the case of `CCOP(=O)(OCC)OC[C@H]1O[C@@H](n2ccc(=O)[nH]c2=O)C[C@@H]1O[Si](C)(C)C(C)(C)C`, the Ki in [1] is more than 1000 µM; at dUTP pyrophosphatase [4], more than 1000 µM; at dUTP pyrophosphatase [5], 340 µM. Further, the IC50 with L6 was 108 µM; in [2], 35 µM; in the test with Leishmania donovani it was 63 µM; with Trypanosoma cruzi, 41 µM; in the test with Plasmodium falciparum it was more than 10 µM. The SI in [6] was more than 3.

As a reminder, the Ki is a measure of affinity in units of concentration, obtained from inhibition or displacement. Low values mean a stronger hold on the target, high ones a looser hold on the target. As a reminder, the IC50 is the concentration that gives 50% inhibition. A high value points to weaker potency.

The record behind these values is ChEMBL document CHEMBL1140411, “Deoxyuridine triphosphate nucleotidohydrolase as a potential antiparasitic drug target” (J Med Chem, 2005).
